# What was measured:
# [1] = target: T1, 5-hydroxytryptamine receptor 6 (Homo sapiens, UniProt P50406); assay: Displacement of [3H]LSD from human 5-HT6 serotonin receptor by scintillation proximity assay
# Liver microsomes [2] = assay: (§1) Stability in rat liver microsomes assessed as compound remaining after 1 hr; assay type: ADME, Microsome; settings: microsomes, 1 h
# How it was run: (§2)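 Rat liver microsomes; percent parent compound remaining after 1 h incubation.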
# Caco-2 [3] = assay: (§3) Permeability from apical to basolateral side of human Caco2 cells; assay type: ADME, cell-based
# How it was run: (§4)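 Caco-2 monolayers; apical-to-basolateral flux reported as ×10^-6 cm/s.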
# Liver microsomes [4] = assay: (§5) Stability in human liver microsomes assessed as compound remaining after 1 hr; assay type: ADME, Microsome; settings: microsomes, 1 h
# How it was run: (§6)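 Human liver microsomes; percent parent compound remaining after 1 h incubation.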
# [5] = target: T1, 5-hydroxytryptamine receptor 6; assay: Agonist activity at human 5-HT6 serotonin receptor expressed in CHO-1 cells assessed as cAMP production relative to 5-hydroxytryptamine; assay type: functional, cell-based; parameters: concentration or dose not given beside the values
# Caco-2 [6] = assay: (§7) Efflux ratio of permeability from basolateral to apical side over apical to basolateral side in human Caco2 cells; assay type: ADME, cell-based
# [7] = Cmax in Sprague-Dawley rat at 10 mg/kg, po; assay type: ADME, organism-based; parameters: dose 10 mg/kg, route oral; settings: in vivo
# [8] = Tmax in Sprague-Dawley rat at 10 mg/kg, po; assay type: ADME, organism-based; parameters: dose 10 mg/kg, route oral; settings: in vivo
# Rattus norvegicus [9] = assay: Ex vivo 5-HT6 serotonin receptor occupancy in Sprague-Dawley rat brain at 10 mg/kg after 6 hrs using [125I][…] by autoradiography; assay type: functional
# How it was run: (§8)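 Sprague Dawley rats dosed at 10, 30 or 90 mg/kg, brains taken at 6 or 24 h. Caudate putamen sections incubated with [125I]SB258585 alone (total) or plus methiothepin (non-specific); β-imager read-out. Two determinations per animal, 5 animals per dose group; specific binding expressed relative to vehicle controls.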
# [10] = Half life in Sprague-Dawley rat at 10 mg/kg, po; assay type: ADME, organism-based; parameters: dose 10 mg/kg, route oral; settings: in vivo
# [11] = Cmax (0 to 6 hrs) in Sprague-Dawley rat at 30 mg/kg, po; assay type: ADME, organism-based; parameters: dose 30 mg/kg, route oral; settings: in vivo
# Rattus norvegicus [12] = assay: Ex vivo 5-HT6 serotonin receptor occupancy in Sprague-Dawley rat brain at 90 mg/kg after 24 hrs using [125I][…] by autoradiography; assay type: functional; how it was run: as §8
# [13] = Oral bioavailability in Sprague-Dawley rat at 2 mg/kg; assay type: ADME, organism-based; settings: in vivo
# Rattus norvegicus [14] = assay: Ex vivo 5-HT6 serotonin receptor occupancy in Sprague-Dawley rat brain at 90 mg/kg after 6 hrs using [125I][…] by autoradiography; assay type: functional; how it was run: as §8
# [15] = Ratio of drug level in brain to plasma in Sprague-Dawley rat at 10 mg/kg, po after 6 hrs; assay type: ADME, organism-based; parameters: dose 10 mg/kg, route oral; settings: read-out: BPR
# Rattus norvegicus [16] = assay: Ex vivo 5-HT6 serotonin receptor occupancy in Sprague-Dawley rat brain at 10 mg/kg after 24 hrs using [125I][…] by autoradiography; assay type: functional; how it was run: as §8
# [17] = AUC (0 to infinity) in Sprague-Dawley rat at 10 mg/kg, po; assay type: ADME, organism-based; parameters: time infinity, dose 10 mg/kg, route oral; settings: plasma
# Rattus norvegicus [18] = assay: Ex vivo 5-HT6 serotonin receptor occupancy in Sprague-Dawley rat brain at 30 mg/kg after 6 hrs using [125I][…] by autoradiography; assay type: functional; how it was run: as §8
# Rattus norvegicus [19] = assay: Ex vivo 5-HT6 serotonin receptor occupancy in Sprague-Dawley rat brain at 30 mg/kg after 24 hrs using [125I][…] by autoradiography; assay type: functional; how it was run: as §8
# [20] = Tmax (0 to 6 hrs) in Sprague-Dawley rat at 30 mg/kg, po; assay type: ADME, organism-based; parameters: dose 30 mg/kg, route oral; settings: in vivo
# [21] = Oral bioavailability in Sprague-Dawley rat at 10 mg/kg; assay type: ADME, organism-based; settings: in vivo
# [22] = Clearance in Sprague-Dawley rat at 2 mg/kg, iv; assay type: ADME, organism-based; parameters: dose 2 mg/kg, route intravenous; settings: in vivo
# [23] = Volume of distribution at steady state in Sprague-Dawley rat at 2 mg/kg, iv; assay type: ADME, organism-based; parameters: dose 2 mg/kg, route intravenous; settings: in vivo, read-out: Vdss
# Rattus norvegicus [24] = species on record: Rattus norvegicus; assay: Ex vivo 5-HT6 serotonin receptor occupancy in Sprague-Dawley rat brain after 6 hrs using [125I][…] by autoradiography; assay type: functional, organism-based; how it was run: as §8
# [25] = target: T1, 5-hydroxytryptamine receptor 6; assay: Antagonist activity at human 5-HT6 serotonin receptor expressed in CHO-1 cells assessed as inhibition of 5-hydroxytryptamine-induced cAMP production; assay type: functional, cell-based
# [26] = as §7; assay type: ADME, cell-based; settings: caco-2
# [27] = as §1; assay type: ADME, Microsome; settings: liver microsomes, read-out: Stability; how it was run: as §2
# [28] = as §3; assay type: ADME, cell-based; settings: caco-2, read-out: permeability; how it was run: as §4
# [29] = as §5; assay type: ADME, Microsome; settings: liver microsomes, read-out: Stability; how it was run: as §6
# T1 sequence (P50406 whole entry): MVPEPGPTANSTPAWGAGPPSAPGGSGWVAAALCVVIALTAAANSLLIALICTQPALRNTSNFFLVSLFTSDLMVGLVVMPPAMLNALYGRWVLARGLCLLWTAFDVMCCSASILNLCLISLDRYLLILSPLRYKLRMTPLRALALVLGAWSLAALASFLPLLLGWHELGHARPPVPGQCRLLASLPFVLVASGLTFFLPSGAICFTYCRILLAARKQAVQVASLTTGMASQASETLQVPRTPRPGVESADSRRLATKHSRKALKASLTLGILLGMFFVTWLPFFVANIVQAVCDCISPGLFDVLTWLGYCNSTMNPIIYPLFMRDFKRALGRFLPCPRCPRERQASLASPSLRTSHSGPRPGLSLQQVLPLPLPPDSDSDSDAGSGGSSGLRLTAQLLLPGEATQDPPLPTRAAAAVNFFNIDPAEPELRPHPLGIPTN
smiles,measurement,setting,value
Cn1ccc(S(=O)(=O)c2ccc3c(c2)c2c(n3C)CC3CCC2N3)n1 (stereo unspecified),Ki,[1],1010 nM
Cn1c2c(c3cccc(S(=O)(=O)c4ccccc4)c31)C1CCC(C2)N1 (racemic),Ki,[1],814 nM
Cn1c2c(c3ccc(S(=O)(=O)c4ccccc4)cc31)C1CCC(C2)N1 (racemic),Ki,[1],131 nM
CCN1C2CCC1c1c(n(C)c3ccc(S(=O)(=O)c4ccccc4)cc13)C2 (racemic),Ki,[1],91 nM
O=S(=O)(c1ccccc1)c1ccc2[nH]c3c(c2c1)C1CCC(C3)N1 (racemic),Ki,[1],54 nM
Cn1c2c(c3cc(S(=O)(=O)c4cccc(F)c4)ccc31)C1CCC(C2)N1 (racemic),Ki,[1],4.1 nM
Cn1c2c(c3cc(S(=O)(=O)c4ccncc4)ccc31)C1CCC(C2)N1 (racemic),Ki,[1],> 10000 nM
Cn1c2c(c3cc(S(=O)(=O)n4cccc4)ccc31)C1CCC(C2)N1 (racemic),Ki,[1],32 nM
"Cn1c2c(c3cc(S(=O)(=O)c4csc5ccccc45)ccc31)C1CCC(C2)N1 (single isomer, unassigned) [listing 1 of 2 here]",Stability,Liver microsomes [2],80%
same,permeability,Caco-2 [3],15.7 ×10⁻⁶ cm/s
same,Stability,Liver microsomes [4],78%
"Cn1c2c(c3cc(S(=O)(=O)c4csc5ccccc45)ccc31)C1CCC(C2)N1 (single isomer, unassigned) [listing 2 of 2 here]",Activity,[5],< 15%
"Cn1c2c(c3cc(S(=O)(=O)c4cccc(Cl)c4)ccc31)C1CCC(C2)N1 (single isomer, unassigned; (+)) [listing 1 of 2 here]",Ratio,Caco-2 [6],4.4
same,Stability,Liver microsomes [2],72%
same,permeability,Caco-2 [3],8.55 ×10⁻⁶ cm/s
same,Stability,Liver microsomes [4],93%
"Cn1c2c(c3cc(S(=O)(=O)c4cccc(C(F)(F)F)c4)ccc31)C1CCC(C2)N1 (single isomer, unassigned; (+)) [listing 1 of 2 here]",Cmax,[7],916 ng/mL
same,Tmax,[8],4 h
same,Activity,Rattus norvegicus [9],60%
same,Stability,Liver microsomes [2],79%
same,half-life,[10],10 h
same,Cmax,[11],732 ng/mL
same,permeability,Caco-2 [3],24.8 ×10⁻⁶ cm/s
same,Activity,Rattus norvegicus [12],84%
same,bioavailability,[13],91%
same,Activity,Rattus norvegicus [14],78%
same,Kp at 6 h,[15],1.3
same,Activity,Rattus norvegicus [16],48%
same,Stability,Liver microsomes [4],100%
same,AUC(0-inf),[17],26700 ng·h/mL
same,Activity,Rattus norvegicus [18],76%
same,Activity,Rattus norvegicus [19],74%
same,Tmax,[20],6 h
same,bioavailability,[21],91%
same,clearance,[22],5.7 mL/min/kg
same,Vd,[23],4.7 L/kg
"Cn1c2c(c3cc(S(=O)(=O)n4ccc5ccccc54)ccc31)C1CCC(C2)N1 (single isomer, unassigned; (+)) [listing 1 of 2 here]",Stability,Liver microsomes [2],86%
same,Cmax,[11],41 ng/mL
same,permeability,Caco-2 [3],12 ×10⁻⁶ cm/s
same,Stability,Liver microsomes [4],96%
same,Tmax,[20],6 h
"Cn1c2c(c3cc(S(=O)(=O)c4c[nH]c5ccccc45)ccc31)C1CCC(C2)N1 (single isomer, unassigned; (+)) [listing 1 of 2 here]",Stability,Liver microsomes [2],57%
same,permeability,Caco-2 [3],1.05 ×10⁻⁶ cm/s
same,Stability,Liver microsomes [4],86%
"Cn1c2c(c3cc(S(=O)(=O)c4ccc5[nH]ccc5c4)ccc31)C1CCC(C2)N1 (single isomer, unassigned; (+)) [listing 1 of 2 here]",Stability,Liver microsomes [2],91%
same,Stability,Liver microsomes [4],99%
"Cn1c2c(c3cc(S(=O)(=O)c4c[nH]c5ccccc45)ccc31)C1CCC(C2)N1 (single isomer, unassigned; (+)) [listing 2 of 2 here]",Activity,[5],< 15%
"Cn1c2c(c3cc(S(=O)(=O)c4ccc5[nH]ccc5c4)ccc31)C1CCC(C2)N1 (single isomer, unassigned; (+)) [listing 2 of 2 here]",Activity,[5],< 15%
"Cn1c2c(c3cc(S(=O)(=O)c4cccc(C(F)(F)F)c4)ccc31)C1CCC(C2)N1 (single isomer, unassigned; (+)) [listing 2 of 2 here]",Activity,Rattus norvegicus [24],Dose-dependent effect
same,Activity,[5],< 15%
"Cn1c2c(c3cc(S(=O)(=O)c4cccc(Cl)c4)ccc31)C1CCC(C2)N1 (single isomer, unassigned; (+)) [listing 2 of 2 here]",Kb,[25],4 nM
same,Activity,[5],< 15%
"Cn1c2c(c3cc(S(=O)(=O)c4ccccc4)ccc31)C1CCC(C2)N1 (single isomer, unassigned; (+))",Activity,[5],< 15%
"Cn1c2c(c3cc(S(=O)(=O)n4ccc5ccccc54)ccc31)C1CCC(C2)N1 (single isomer, unassigned; (+)) [listing 2 of 2 here]",Activity,[5],< 15%
"Cn1c2c(c3cc(S(=O)(=O)c4cccc(Cl)c4)ccc31)C1CCC(C2)N1 (single isomer, unassigned; (-)) [listing 1 of 2 here]",efflux ratio,[26],6
same,remaining at 1 h,[27],63%
same,Papp A→B,[28],7.49 ×10⁻⁶ cm/s
same,remaining at 1 h,[29],76%
"Cn1c2c(c3cc(S(=O)(=O)c4cccc(C(F)(F)F)c4)ccc31)C1CCC(C2)N1 (single isomer, unassigned; (-)) [listing 1 of 2 here]",remaining at 1 h,[27],65%
same,Papp A→B,[28],16.5 ×10⁻⁶ cm/s
same,Stability,Liver microsomes [4],78%
"Cn1c2c(c3cc(S(=O)(=O)n4ccc5ccccc54)ccc31)C1CCC(C2)N1 (single isomer, unassigned; (-)) [listing 1 of 2 here]",remaining at 1 h,[27],88%
same,Papp A→B,[28],15 ×10⁻⁶ cm/s
same,remaining at 1 h,[29],82%
"Cn1c2c(c3cc(S(=O)(=O)c4c[nH]c5ccccc45)ccc31)C1CCC(C2)N1 (single isomer, unassigned; (-)) [listing 1 of 2 here]",Stability,Liver microsomes [2],34%
same,permeability,Caco-2 [3],0.41 ×10⁻⁶ cm/s
same,remaining at 1 h,[29],72%
"Cn1c2c(c3cc(S(=O)(=O)c4ccc5[nH]ccc5c4)ccc31)C1CCC(C2)N1 (single isomer, unassigned; (-)) [listing 1 of 2 here]",remaining at 1 h,[27],77%
same,Papp A→B,[28],0.55 ×10⁻⁶ cm/s
same,remaining at 1 h,[29],89%
"Cn1c2c(c3cc(S(=O)(=O)c4csc5ccccc45)ccc31)C1CCC(C2)N1 (single isomer, unassigned; (-)) [listing 1 of 2 here]",remaining at 1 h,[27],67%
same,permeability,Caco-2 [3],0.24 ×10⁻⁶ cm/s
same,Stability,Liver microsomes [4],52%
"Cn1c2c(c3cc(S(=O)(=O)c4c[nH]c5ccccc45)ccc31)C1CCC(C2)N1 (single isomer, unassigned; (-)) [listing 2 of 2 here]",Activity,[5],< 15%
"Cn1c2c(c3cc(S(=O)(=O)c4ccc5[nH]ccc5c4)ccc31)C1CCC(C2)N1 (single isomer, unassigned; (-)) [listing 2 of 2 here]",Activity,[5],< 15%
"Cn1c2c(c3cc(S(=O)(=O)c4cccc(C(F)(F)F)c4)ccc31)C1CCC(C2)N1 (single isomer, unassigned; (-)) [listing 2 of 2 here]",Activity,[5],< 15%
"Cn1c2c(c3cc(S(=O)(=O)c4cccc(Cl)c4)ccc31)C1CCC(C2)N1 (single isomer, unassigned; (-)) [listing 2 of 2 here]",Kb,[25],3.5 nM
same,Activity,[5],< 15%
"Cn1c2c(c3cc(S(=O)(=O)c4ccccc4)ccc31)C1CCC(C2)N1 (single isomer, unassigned; (-))",Activity,[5],< 15%
"Cn1c2c(c3cc(S(=O)(=O)c4csc5ccccc45)ccc31)C1CCC(C2)N1 (single isomer, unassigned; (-)) [listing 2 of 2 here]",Activity,[5],< 15%
"Cn1c2c(c3cc(S(=O)(=O)n4ccc5ccccc54)ccc31)C1CCC(C2)N1 (single isomer, unassigned; (-)) [listing 2 of 2 here]",Activity,[5],< 15%

# From ChEMBL document CHEMBL1949664, “Epiminocyclohepta[b]indole analogs as 5-HT6 antagonists” (Bioorg Med Chem Lett, 2012)
